ChEMBL document CHEMBL3992541, “Combined treatment with zingerone and its novel derivative synergistically inhibits TGF-β1 induced epithelial-mesenchymal transition, migration and invasion of human hepatocellular carcinoma cells” (2017)
Calls of active or inactive are those of the source. No cut-off for these calls is given here.

Columns and labels:
SNU-182 [1] = test: Inhibition of TGFbeta1-induced epithelial-mesenchymal transition in human SNU182 cells assessed as reduction in downregulation of E-cadherin expression at 12.5 uM preincubated for 2 hrs followed by TGFbeta1 addition measured after 48 hrs by Western blot method; assay type: functional, cell-based
In short: (§1)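 SNU182 cells pretreated 2 h with single agents (12.5 or 40 µM) or the mixture (20 and 40 µM), then stimulated with TGF-β1 5 ng/ml for 48 h. E-cadherin and Snail protein detected by Western blot, with GAPDH as loading control.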

SNU-182 [2] = test: Inhibition of TGFbeta1-induced epithelial-mesenchymal transition in human SNU182 cells assessed as reduction in MMP9 mRNA expression at 12.5 uM preincubated for 2 hrs followed by TGFbeta1 addition measured after 48 hrs by qRT-PCR method; assay type: functional, cell-based
In short: (§2)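 SNU182 cells pretreated 2 h with single agents (12.5 or 40 µM) or the mixture (20 or 40 µM), then TGF-β 5 ng/ml for 48 h. MMP-2 and MMP-9 mRNA measured by RT-PCR with densitometry and by qRT-PCR, fold change by the 2^-ΔΔCt method. Mean±SD of triplicates.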

SNU-182 [3] = test: Inhibition of TGFbeta1-induced epithelial-mesenchymal transition in human SNU182 cells assessed as reduction in upregulation of Snail expression at 12.5 uM preincubated for 2 hrs followed by TGFbeta1 addition measured after 48 hrs by Western blot method; assay type: functional, cell-based; in short: as §1
SNU-182 [4] = test: Growth inhibition of human SNU182 cells assessed as cell survival at 12.5 uM after 48 hrs by CCK8 assay relative to control; assay type: functional; conditions: SNU-182, 48 h, read-out: Survival
In short: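 SNU182 human hepatocellular carcinoma cells were exposed to compound at 6.25, 12.5, 25, 50 and 100 µM in serum-free DMEM for 48 h. Viability was read by CCK-8, where WST-8 is reduced by cellular dehydrogenases to a soluble formazan, and expressed as survival relative to vehicle control. Values are mean±SD of triplicates.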

SNU-182 [5] = test: Inhibition of TGFbeta1-induced epithelial-mesenchymal transition in human SNU182 cells assessed as reduction in MMP2 mRNA expression at 12.5 uM preincubated for 2 hrs followed by TGFbeta1 addition measured after 48 hrs by qRT-PCR method; assay type: functional, cell-based; in short: as §2
SNU-182 [6] = test: Growth inhibition of human SNU182 cells at <12.5 uM after 48 hrs by CCK8 assay; assay type: functional, cell-based
SNU-182 [7] = test: Growth inhibition of human SNU182 cells after 48 hrs by CCK8 assay; assay type: functional, cell-based

CCCCC/C=C/C(=O)CCc1ccc(O)c(OC)c1 [SHOGAOL]
inhibition (SNU-182 [1]): inactive | inhibition (SNU-182 [2]): inactive | inhibition (SNU-182 [3]): inactive | viability at 12.5 µM (SNU-182 [4]): > 90% | inhibition (SNU-182 [5]): inactive | growth inhibition (GI) (SNU-182 [6]): inactive | growth inhibition (GI) (SNU-182 [7]): Dose-dependent effect
